{"source": "ChEMBL document CHEMBL1157184", "about": "“Hymenoic acid, a novel specific inhibitor of human DNA polymerase lambda from a fungus of Hymenochaetaceae sp” (Bioorg Med Chem, 2008)", "key": {"[1]": {"compound": "C/C(=C\\CC[C@H](C)C(=O)O)[C@H]1CC[C@H](C(=O)O)CC1", "experiment": "Inhibition of human DNA polymerase lambda at 40 uM using nucleotide as substrate", "method_in_brief": "(§1)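 Kinetics on full-length human pol λ at 0, 20, 40 and 60 μM compound, varying either the template-primer poly(dA)/oligo(dT)12-18 or the nucleotide substrate dTTP. Km and Vmax (pmol/h) came from Lineweaver-Burk plots and Ki from Dixon plots.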"}, "[2]": {"compound": "C/C(=C\\CC[C@H](C)C(=O)O)[C@H]1CC[C@H](C(=O)O)CC1", "experiment": "Inhibition of human DNA polymerase lambda at 20 uM using nucleotide as substrate", "method_in_brief": "as §1"}, "[3]": {"compound": "C/C(=C\\CC[C@H](C)C(=O)O)[C@H]1CC[C@H](C(=O)O)CC1", "experiment": "Inhibition of human DNA polymerase lambda at 40 uM using template primer as as substrate", "method_in_brief": "as §1"}, "[4]": {"compound": "C/C(=C\\CC[C@H](C)C(=O)O)[C@H]1CC[C@H](C(=O)O)CC1", "experiment": "Inhibition of human DNA polymerase lambda at 60 uM using nucleotide as substrate", "method_in_brief": "as §1"}, "[5]": {"compound": "C/C(=C\\CC[C@H](C)C(=O)O)[C@H]1CC[C@H](C(=O)O)CC1", "experiment": "Inhibition of human DNA polymerase lambda at 60 uM using template primer as as substrate", "method_in_brief": "as §1"}, "[6]": {"compound": "C/C(=C\\CC[C@H](C)C(=O)O)[C@H]1CC[C@H](C(=O)O)CC1", "experiment": "Inhibition of human DNA polymerase lambda at 20 uM using template primer as substrate", "method_in_brief": "as §1"}}, "data": [{"protein": "DNA polymerase lambda (Homo sapiens), Q9UGP5 (protein) MDPRGILKAFPKRQKIHADASSKVLAKIPRREEGEEAEEWLSSLRAHVVRTGIGRARAELFEKQIVQHGGQLCPAQGPGVTHIVVDEGMDYERALRLLRLPQLPPGAQLVKSAWLSLCLQERRLVDVAGFSIFIPSRYLDHPQPSKAEQDASIPPGTHEALLQTALSPPPPPTRPVSPPQKAKEAPNTQAQPISDDEASDGEETQVSAADLEALISGHYPTSLEGDCEPSPAPAVLDKWVCAQPSSQKATNHNLHITEKLEVLAKAYSVQGDKWRALGYAKAINALKSFHKPVTSYQEACSIPGIGKRMAEKIIEILESGHLRKLDHISESVPVLELFSNIWGAGTKTAQMWYQQGFRSLEDIRSQASLTTQQAIGLKHYSDFLERMPREEATEIEQTVQKAAQAFNSGLLCVACGSYRRGKATCGDVDVLITHPDGRSHRGIFSRLLDSLRQEGFLTDDLVSQEENGQQQKYLGVCRLPGPGRRHRRLDIIVVPYSEFACALLYFTGSAHFNRSMRALAKTKGMSLSEHALSTAVVRNTHGCKVGPGRVLPTPTEKDVFRLLGLPYREPAERDW", "values": [{"measurement": "Vmax", "setting": "[1]", "result": 32.3, "unit": "pmol/h"}, {"measurement": "Vmax", "setting": "[2]", "result": 40, "unit": "pmol/h"}, {"measurement": "Vmax", "setting": "[3]", "result": 48.8, "unit": "pmol/h"}, {"measurement": "Vmax", "setting": "[4]", "result": 27, "unit": "pmol/h"}, {"measurement": "Vmax", "setting": "[5]", "result": 40.8, "unit": "pmol/h"}, {"measurement": "Vmax", "setting": "[6]", "result": 62.5, "unit": "pmol/h"}]}]}
